Measurements published in ChEMBL document CHEMBL5329167, “Design, synthesis and evaluation of halogenated phenazine antibacterial prodrugs targeting nitroreductase enzymes for activation” (RSC Med Chem, 2023).
Converted amounts (≈) assume the structure as drawn. The source made the active and inactive calls. No cut-off for these calls is given here.

Experiments:
Staphylococcus aureus [1] = assay: Antibacterial activity against Staphylococcus aureus clinical isolate 129 assessed as bacterial growth inhibition incubated for 16 hrs by CLSI based broth microdilution method; format: functional
Streptococcus pneumoniae = assay: Antibacterial activity against Streptococcus pneumoniae 6303 assessed as bacterial growth inhibition incubated for 16 hrs by CLSI based broth microdilution method; format: functional
Outline: (§1)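 CLSI broth microdilution in LB: eleven 2-fold serial dilutions, 0.10–100 µM. DMSO vehicle/negative control diluted from 0.5% v/v. Wells seeded with ~10⁵ cells from log-phase culture (OD₆₀₀ 0.6–0.8), held 16 h at 37 °C. MIC taken as the lowest concentration preventing growth by OD₆₀₀ turbidity. Minimum three independent experiments.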

[2] = Metal chelating activity assessed as formation of phenazine-iron complex measured for 1 to 60 mins by UV-vis spectroscopy; conditions: time 1-60 min
Outline: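 Compound from a 10 mM DMSO stock diluted in DMSO in a cuvette, alone or with ammonium iron(II) sulfate hexahydrate (10 mM aqueous stock). Spectra of the compound-only cuvette and the iron-containing cuvette are compared by UV-vis spectrometry to judge phenazine–iron(II) complex formation.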

Enterococcus = assay: Antibacterial activity against vancomycin-resistant Enterococcus 700221 assessed as bacterial growth inhibition incubated for 16 hrs by CLSI based broth microdilution method; format: functional
Outline: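 Growth scored by OD₆₀₀ turbidity after 16 h at 37 °C; MIC is the lowest concentration preventing growth. DMSO vehicle control up to 0.5% v/v. Three or more independent experiments.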

Staphylococcus aureus [3] = assay: Antibacterial activity against methicillin-resistant Staphylococcus aureus 1707 assessed as bacterial growth inhibition incubated for 16 hrs by CLSI based broth microdilution method; format: functional
Outline: (§2)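 Broth microdilution per CLSI in LB, eleven two-fold serial dilutions spanning 0.10 to 100 µM. Inoculum ~10⁵ cells/well from fresh log-phase culture (OD₆₀₀ 0.6–0.8). MIC taken as lowest concentration preventing growth after 16 h at 37 °C, read by OD₆₀₀ turbidity. DMSO vehicle control, top 0.5% v/v. At least three independent experiments.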

Enterococcus faecalis = assay: Antibacterial activity against Enterococcus faecalis OG1RF assessed as bacterial growth inhibition incubated for 16 hrs by CLSI based broth microdilution method; format: functional
Outline: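 Broth microdilution per CLSI in brain-heart infusion: eleven 2-fold dilutions spanning 0.10–100 µM, with DMSO vehicle/negative control topping at 0.5% v/v. Inoculum ~10⁵ cells/well from log-phase culture (OD₆₀₀ 0.6–0.8). 37 °C, 16 h. MIC is the lowest concentration preventing growth, read as OD₆₀₀ turbidity. At least three independent experiments.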

[4] = test system: Staphylococcus epidermidis; assay: Antibacterial activity against Staphylococcus epidermidis 12228 assessed as bacterial growth inhibition incubated for 16 hrs by CLSI based broth microdilution method; format: functional; outline: as §1
Staphylococcus aureus [5] = assay: Antibacterial activity against methicillin-resistant Staphylococcus aureus BAA-44 assessed as bacterial growth inhibition incubated for 16 hrs by CLSI based broth microdilution method; format: functional; outline: as §2
Staphylococcus aureus [6] = assay: Antibacterial activity against methicillin-resistant Staphylococcus aureus 1707 assessed as zone of inhibition at 10 mM incubated for 16 hrs by agar diffusion assay; format: functional
Outline: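 Modified Kirby-Bauer disk diffusion. 100 µL MRSA 1707 inoculum (OD₆₀₀ 0.7, ~10⁸ CFU) spread on LB agar and left 30 min. 10 µL of 10 mM DMSO compound solution then pipetted onto the plate. Incubation 16 h at 37 °C; zone of inhibition area (cm²) measured. Three independent experiments.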

[7] = Lipophilicity, LogP of compound in octanol-water mixture incubated for 1 hr by UV-vis spectroscopy; format: physicochemical
Outline: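 Shake-flask partition: compound in octanol (1% v/v DMSO) mixed with equal volume water, stirred vigorously, left 1 h at room temperature to separate. Octanol-phase concentration measured by UV-Vis at 370 or 380 nm against a serial-dilution standard curve. Water concentration obtained by mass balance; LogP = log10(Coct/Cw). Acetophenone as positive control. Three independent experiments.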

Staphylococcus aureus [8] = assay: Antibacterial activity against methicillin-resistant Staphylococcus aureus clinical isolate 2 assessed as bacterial growth inhibition incubated for 16 hrs by CLSI based broth microdilution method; format: functional
Staphylococcus aureus [9] = assay: Antibacterial activity against methicillin-resistant Staphylococcus aureus BAA-1707 assessed as bacterial growth inhibition incubated for 16 hrs by CLSI based broth microdilution method; format: functional; outline: as §2
Staphylococcus aureus [10] = assay: Antibacterial activity against Staphylococcus aureus clinical isolate 147 assessed as bacterial growth inhibition incubated for 16 hrs by CLSI based broth microdilution method; format: functional
[11] = Hemolytic activity against red blood cells (unknown origin) at 200 uM; format: toxicity, cell-based, Erythrocyte; conditions: read-out: Activity
Staphylococcus aureus [12] = assay: Antibacterial activity against Staphylococcus aureus clinical isolate 138 assessed as bacterial growth inhibition incubated for 16 hrs by CLSI based broth microdilution method; format: functional
Staphylococcus aureus [13] = assay: Antibacterial activity against methicillin-resistant Staphylococcus aureus clinical isolate 1 assessed as bacterial growth inhibition incubated for 16 hrs by CLSI based broth microdilution method; format: functional
[14] = test system: Staphylococcus epidermidis; assay: Antibacterial activity against methicillin-resistant Staphylococcus epidermidis 35984 assessed as bacterial growth inhibition incubated for 16 hrs by CLSI based broth microdilution method; format: functional; outline: as §2
Staphylococcus aureus [15] = assay: Antibacterial activity against Staphylococcus aureus clinical isolate 156 assessed as bacterial growth inhibition incubated for 16 hrs by CLSI based broth microdilution method; format: functional
[16] = test system: Staphylococcus epidermidis; assay: Antibacterial activity against Staphylococcus epidermidis clinical isolate CL-1 assessed as bacterial growth inhibition incubated for 16 hrs by CLSI based broth microdilution method; format: functional
[17] = Cytotoxicity against HEK293 cells incubated for 48 hrs by MTT assay; format: toxicity, cell-based; conditions: human
Outline: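 HEK-293 cells (10⁴/well) in DMEM with 10% FBS, penicillin/streptomycin, settled overnight at 37 °C, 5% CO₂. Medium replaced with compound at 0.10–100 µM (2-fold steps); DMSO as negative control. After 48 h at 37 °C, MTT (5 mg/mL stock) added for 3 h. Formazan dissolved in DMSO, OD read at 570 nm. Eight replicates per treatment.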

Question: Which MIC (Staphylococcus aureus [1]) does the source give for `Cc1cccc2nc3c(O)c(Br)c(Cl)c(Br)c3nc12` here?
Answer: 0.1 µM (≈ 0.0402 µg/mL)

Question: And the MIC (Streptococcus pneumoniae)?
Answer: 0.1 µM (≈ 0.0402 µg/mL)

Question: What about the Activity [2] of the same compound?
Answer: inactive

Question: And the MIC (Enterococcus)?
Answer: 0.1 µM (≈ 0.0402 µg/mL)

Question: And the MIC (Staphylococcus aureus [3])?
Answer: 0.1 µM (≈ 0.0402 µg/mL)

Question: And the MIC (Enterococcus faecalis)?
Answer: 0.39 µM (≈ 0.157 µg/mL)

Question: What about the MIC [4] of the same compound?
Answer: 0.1 µM (≈ 0.0402 µg/mL)

Question: What about the MIC (Staphylococcus aureus [5]) of the same compound?
Answer: 0.15 µM (≈ 0.0604 µg/mL)

Question: And the “diameter of the inhibition zone (DIZ)” value (Staphylococcus aureus [6])?
Answer: 3.85 cm2

Question: And the logP at 1 h [7]?
Answer: 0.81

Question: What about the MIC (Staphylococcus aureus [8]) of the same compound?
Answer: 0.15 µM (≈ 0.0604 µg/mL)

Question: What about the MIC (Staphylococcus aureus [9]) of the same compound?
Answer: 0.1 µM (≈ 0.0402 µg/mL)

Question: And the MIC (Staphylococcus aureus [10])?
Answer: 0.1 µM (≈ 0.0402 µg/mL)

Question: And the hemolysis at 200 µM [11]?
Answer: < 1%

Question: And the MIC (Staphylococcus aureus [12])?
Answer: 0.1 µM (≈ 0.0402 µg/mL)

Question: What about the MIC (Staphylococcus aureus [13]) of the same compound?
Answer: 0.1 µM (≈ 0.0402 µg/mL)

Question: What about the MIC [14] of the same compound?
Answer: 0.1 µM (≈ 0.0402 µg/mL)

Question: And the MIC (Staphylococcus aureus [15])?
Answer: 0.1 µM (≈ 0.0402 µg/mL)

Question: What about the MIC [16] of the same compound?
Answer: 0.39 µM (≈ 0.157 µg/mL)

Question: What about the CC50 at 48 h [17] of the same compound?
Answer: 18.3 µM
